Data published in ChEMBL document CHEMBL3608222, “Discovery and structure-guided optimization of tert-butyl 6-(phenoxymethyl)-3-(trifluoromethyl)benzoates as liver X receptor agonists” (Bioorg Med Chem Lett, 2015).

molecular target: Retinoic acid receptor RXR-alpha/oxysterols receptor LXR-beta (Homo sapiens, UniProt P55055); assay: Binding affinity to His-LXRbeta/FLAG-RXRalpha (unknown origin) by FITC-labeled T0901317 based fluorescence polarization assay; assay type: protein-complex assay; conditions: not given
Sequence (P19793 whole entry, one chain of several): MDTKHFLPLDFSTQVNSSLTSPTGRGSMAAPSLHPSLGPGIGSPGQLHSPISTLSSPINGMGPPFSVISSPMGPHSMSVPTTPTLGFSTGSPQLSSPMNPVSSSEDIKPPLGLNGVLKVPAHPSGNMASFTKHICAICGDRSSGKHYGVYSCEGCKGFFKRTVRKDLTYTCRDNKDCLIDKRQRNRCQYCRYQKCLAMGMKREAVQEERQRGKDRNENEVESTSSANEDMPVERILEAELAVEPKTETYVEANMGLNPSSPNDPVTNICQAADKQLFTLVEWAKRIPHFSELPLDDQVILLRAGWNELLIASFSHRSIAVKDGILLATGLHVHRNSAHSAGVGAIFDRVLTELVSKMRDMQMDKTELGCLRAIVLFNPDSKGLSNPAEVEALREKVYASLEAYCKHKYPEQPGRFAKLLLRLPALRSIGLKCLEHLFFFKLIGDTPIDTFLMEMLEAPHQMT

Ki	SMILES
660 nM	CN(C(=O)CCC(=O)O)c1ccc(OCc2ccc(C(F)(F)F)cc2C(=O)OC(C)(C)C)cc1
630 nM	CC(C)(C)OC(=O)c1cc(C(F)(F)F)ccc1COc1ccc(CCCCC(=O)O)cc1
180 nM	CC(=O)N(C)c1ccc(OCc2ccc(C(F)(F)F)cc2C(=O)OC(C)(C)C)cc1
4900 nM	CC(C)(C)OC(=O)c1cc(C(F)(F)F)ccc1COc1ccc(CCCC(=O)O)cc1
> 10000 nM	CC(C)(C)OC(=O)c1cc(C(F)(F)F)ccc1COc1ccc(-c2ccc(C(=O)O)cc2)cc1
360 nM	CC(C)(C)OC(=O)c1cc(C(F)(F)F)ccc1COc1ccc(-c2cccc(CC(=O)O)c2)cc1

system: not listed separately; assay: Plasma concentration in mouse at 10 mg/kg, po measured at 6 hrs; assay type: ADME, organism-based; conditions: not given
Method in brief: (§1)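 Mice given a single oral dose of 10 mg/kg. Plasma concentration measured in µg/ml as Cmax and at 6 h.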

concentration at 6 h	SMILES
1000 ng/mL	CC(=O)N(C)c1ccc(OCc2ccc(C(F)(F)F)cc2C(=O)OC(C)(C)C)cc1

molecular target: T1, Oxysterols receptor LXR-beta (Homo sapiens, UniProt P55055); assay: Agonist activity at human LXRbeta expressed in African green monkey kidney CV1 cells co-expressing pTAL-LXRE including LXR response element incubated for 20 hrs by luciferase reporter gene assay; assay type: cell-based, CV-1; conditions: not given
T1 sequence (P55055 whole entry): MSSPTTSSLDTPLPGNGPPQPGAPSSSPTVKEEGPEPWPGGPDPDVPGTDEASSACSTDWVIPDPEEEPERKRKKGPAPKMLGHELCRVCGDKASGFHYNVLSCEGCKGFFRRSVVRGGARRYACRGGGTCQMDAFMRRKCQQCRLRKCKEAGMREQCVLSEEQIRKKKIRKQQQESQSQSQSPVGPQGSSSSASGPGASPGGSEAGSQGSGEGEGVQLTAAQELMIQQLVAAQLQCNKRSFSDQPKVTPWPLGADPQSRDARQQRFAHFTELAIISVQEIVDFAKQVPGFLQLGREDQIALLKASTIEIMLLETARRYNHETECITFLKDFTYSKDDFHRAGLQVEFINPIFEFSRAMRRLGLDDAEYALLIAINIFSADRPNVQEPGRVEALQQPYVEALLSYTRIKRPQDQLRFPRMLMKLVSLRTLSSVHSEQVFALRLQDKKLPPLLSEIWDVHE
Method in brief: (§2)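 CV-1 cells grown in DMEM with 10% charcoal/dextran-treated FBS at 37 °C, seeded 20 h before transfection. Cells were lipofected with pcDNA-hLXRa or pcDNA-hLXRb plus the pTAL-LXRE luciferase reporter. After 3 h, medium was added, then compound in DMSO. Incubation about 20 h before luciferase luminescence read-out.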

EC50	SMILES
210 nM	CC(=O)N(C)c1ccc(OCc2ccc(C(F)(F)F)cc2C(=O)OC(C)(C)C)cc1

molecular target: T2, Oxysterols receptor LXR-alpha (Homo sapiens) (UniProt Q13133); assay: Agonist activity at human LXRalpha expressed in African green monkey kidney CV1 cells co-expressing pTAL-LXRE including LXR response element incubated for 20 hrs by luciferase reporter gene assay relative to T0901317; assay type: cell-based; conditions: CV-1; method in brief: as §2
T2 sequence (whole entry): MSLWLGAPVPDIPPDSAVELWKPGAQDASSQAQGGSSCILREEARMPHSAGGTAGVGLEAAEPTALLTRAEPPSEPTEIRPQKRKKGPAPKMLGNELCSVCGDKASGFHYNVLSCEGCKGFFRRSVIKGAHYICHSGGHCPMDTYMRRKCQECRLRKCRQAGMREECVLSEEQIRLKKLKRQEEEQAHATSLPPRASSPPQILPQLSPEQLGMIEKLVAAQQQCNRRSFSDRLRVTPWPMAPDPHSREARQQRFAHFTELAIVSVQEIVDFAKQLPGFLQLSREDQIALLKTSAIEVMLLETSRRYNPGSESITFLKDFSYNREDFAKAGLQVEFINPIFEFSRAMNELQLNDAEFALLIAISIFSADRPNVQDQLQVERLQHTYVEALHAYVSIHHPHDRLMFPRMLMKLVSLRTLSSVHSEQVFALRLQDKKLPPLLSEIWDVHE

Efficacy	SMILES
27%	CC(=O)N(C)c1ccc(OCc2ccc(C(F)(F)F)cc2C(=O)OC(C)(C)C)cc1

molecular target: T3, Oxysterols receptor LXR-beta (Homo sapiens) (UniProt P55055); assay: Agonist activity at human LXRbeta expressed in African green monkey kidney CV1 cells co-expressing pTAL-LXRE including LXR response element incubated for 20 hrs by luciferase reporter gene assay relative to T0901317; assay type: cell-based; conditions: CV-1; method in brief: as §2
T3 sequence (whole entry): T1 sequence (P55055 whole entry)

Efficacy	SMILES
28%	CC(=O)N(C)c1ccc(OCc2ccc(C(F)(F)F)cc2C(=O)OC(C)(C)C)cc1

molecular target: T4, Oxysterols receptor LXR-alpha (Homo sapiens, UniProt Q13133); assay: Agonist activity at human LXRalpha expressed in African green monkey kidney CV1 cells co-expressing pTAL-LXRE including LXR response element incubated for 20 hrs by luciferase reporter gene assay; assay type: cell-based, CV-1; conditions: not given
T4 sequence (Q13133 whole entry): T2 sequence (whole entry)

EC50	SMILES
310 nM	CC(=O)N(C)c1ccc(OCc2ccc(C(F)(F)F)cc2C(=O)OC(C)(C)C)cc1

molecular target: Retinoic acid receptor RXR-alpha/oxysterols receptor LXR-alpha (Homo sapiens, UniProt Q13133); assay: Binding affinity to His-LXRalpha/FLAG-RXRalpha (unknown origin) by FITC-labeled T0901317 based fluorescence polarization assay; assay type: protein-complex assay; conditions: not given
Sequence (P19793 whole entry, one chain of several): as the sequence (P19793 whole entry, one chain of several) above

Ki	SMILES
4 µM	CN(C(=O)CCC(=O)O)c1ccc(OCc2ccc(C(F)(F)F)cc2C(=O)OC(C)(C)C)cc1
0.87 µM	CC(=O)N(C)c1ccc(OCc2ccc(C(F)(F)F)cc2C(=O)OC(C)(C)C)cc1
> 10 µM	CC(C)(C)OC(=O)c1cc(C(F)(F)F)ccc1COc1ccc(-c2ccc(C(=O)O)cc2)cc1
5.1 µM	CC(C)(C)OC(=O)c1cc(C(F)(F)F)ccc1COc1ccc(-c2cccc(CC(=O)O)c2)cc1

system: not listed separately; assay: Cmax in mouse at 10 mg/kg, po; assay type: ADME, organism-based; set-up: dose 10 mg/kg, route oral; conditions: in vivo; method in brief: as §1

Cmax	SMILES
1700 ng/mL	CC(=O)N(C)c1ccc(OCc2ccc(C(F)(F)F)cc2C(=O)OC(C)(C)C)cc1
